Measured values gathered from unrelated publications.
Compare with care: the assays were run in different laboratories.
Target: Dual specificity mitogen-activated protein kinase kinase 4 (MAP2K4, Homo sapiens, UniProt P45985)
One construct used (P45985 1-399): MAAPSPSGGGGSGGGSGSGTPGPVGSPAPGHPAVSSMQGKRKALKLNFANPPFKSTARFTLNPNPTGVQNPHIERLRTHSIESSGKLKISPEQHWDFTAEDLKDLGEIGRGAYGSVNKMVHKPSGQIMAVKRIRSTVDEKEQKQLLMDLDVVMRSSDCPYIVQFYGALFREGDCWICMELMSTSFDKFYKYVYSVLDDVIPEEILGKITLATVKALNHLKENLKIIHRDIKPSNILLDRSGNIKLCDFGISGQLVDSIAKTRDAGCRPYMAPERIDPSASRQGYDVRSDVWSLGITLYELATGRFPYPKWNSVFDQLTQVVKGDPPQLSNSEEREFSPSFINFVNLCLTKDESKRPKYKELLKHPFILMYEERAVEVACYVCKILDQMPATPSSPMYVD

Structure (SMILES)	assay	setting	remaining binding
CS(=O)(=O)N1CCCC(NC(=O)[C@H](CCC2CCCCC2)NC(=O)c2ccc(CNC(=O)c3cnc4ccccn34)cc2)C1 (some centres unmarked)	cell-free assay, competition with immobilised ligand	0.1 µM	100%
O=C(NCCCN1CCOCC1)c1ccc(Nc2ncc(Cl)c(-c3ccc(Cl)s3)n2)cc1	binding, competition with immobilised ligand	1 µM	56%
Cc1cnn2ncc(-c3ccnc(N(C)C)n3)c2c1	binding	1 µM	100%
Cc1nc(C2CCN(C(=O)c3ccc(OC(F)(F)F)cc3N)CC2)c2ncc(N3CCN(C)CC3)cc2n1	cell-free assay, competition with immobilised ligand	1 µM	100%
COc1cnc(Nc2cccc(S(N)(=O)=O)c2)nc1N1CCN(c2ccccc2)C(=O)C1	binding, competition with immobilised ligand	1 µM	71%
Nc1c(C(=O)NCc2ccc(C(=O)NCCCC3CCCCC3)cc2)cnn1-c1ccccc1	cell-free assay, competition with immobilised ligand	0.1 µM	100%
Nc1ncc2c(n1)-c1c([nH]c3ccc(C#CC4CC4)cc13)CCCC2	binding, competition with immobilised ligand	1 µM	24%
CN(c1nccc(-c2cnn3ncccc23)n1)C1CC1	binding	1 µM	100%
O=C(c1ccc(Nc2nccc(-c3cc4ccccc4s3)n2)cc1)N1CCC(N2CCCC2)CC1	binding, competition with immobilised ligand	1 µM	78%
CCC(=O)N[C@@H]1CC[C@H](C(=O)N(C)c2ccc(-c3nc4ccccc4o3)cc2)C1	cell-free assay, competition with immobilised ligand	1 µM	100%
CNC(=O)[C@@H]1CC[C@@H](n2c(-c3ccc4cnccc4c3)nc3ccc(C(=O)NCc4cccc(C(N)=O)c4)cc32)C1	binding, competition with immobilised ligand	1 µM	100%
CC(=O)N1CCC(c2ccc(C(=O)NC3=NCCN3)cc2C(F)(F)F)CC1	cell-free assay, competition with immobilised ligand	1 µM	100%
CN(C)c1nccc(-c2cnn3ncccc23)n1	binding	1 µM	81%
COc1ncc2cc3ccccc3nc2c1C#N	cell-free assay, competition with immobilised ligand	5 µM	100%
CN(C)c1ncc(F)c(-c2cnn3ncccc23)n1	binding	1 µM	100%
CC1=C(C#N)C(c2ccc3c(c2)c(NC(=O)c2ccccc2C)nn3C)C(C#N)=C(C)N1	cell-free assay, competition with immobilised ligand	1 µM	79%
CC1CCCN1c1nccc(-c2cnn3ncccc23)n1 (centres unmarked)	binding	1 µM	100%
O=C(Nc1c[nH]nc1C(=O)NC1CCNCC1)c1cc(F)cc(F)c1	binding, competition with immobilised ligand	1 µM	94%
N[C@H]1CCN(c2nccc(-c3cnn4ncccc34)n2)C1	binding	1 µM	86%
FC(F)(F)Oc1cccc(-c2cnc3ccc(-c4ccncc4)nn23)c1	cell-free assay, competition with immobilised ligand	5 µM	69%
